Test results from ChEMBL document CHEMBL4184148 (Bioorg Med Chem Lett, 2017).

Tests used:
[1] = biological target: Serine/threonine-protein kinase DCLK1 (Homo sapiens) (UniProt O15075); assay: Binding affinity to wild-type human partial length DCAMKL1 (L270 to A662 residues) expressed in HEK293 cells at 1 uM by Kinomescan method relative to control; type: cell-based
[2] = biological target: Serine/threonine-protein kinase pim-3 (Homo sapiens) (UniProt Q86V86); assay: Binding affinity to wild-type human partial length PIM3 (G16 to A317 residues) expressed in Escherichia coli BL21 at 1 uM by Kinomescan method relative to control
[3] = biological target: Serine/threonine-protein kinase TBK1 (Homo sapiens) (UniProt Q9UHD2); assay: Binding affinity to wild-type human full length TBK1 (M1 to L729 residues) expressed in HEK293 cells at 1 uM by Kinomescan method relative to control; type: cell-based
[4] = biological target: Myosin light chain kinase (Homo sapiens) (UniProt Q32MK0); assay: Binding affinity to wild-type human partial length MLCK (D488 to K800 residues) expressed in Escherichia coli BL21 at 1 uM by Kinomescan method relative to control
[5] = biological target: Phosphatidylinositol 4,5-bisphosphate 3-kinase catalytic subunit gamma isoform (Homo sapiens) (UniProt P48736); assay: Binding affinity to wild-type human partial length PIK3CG (S144 to A1102 residues) expressed in HEK293 cells at 1 uM by Kinomescan method relative to control; type: cell-based
Chain of Phosphatidylinositol 4,5-bisphosphate 3-kinase catalytic subunit gamma isoform (Homo sapiens) (P48736 whole entry, looked up, the tested form may be a part, canonical isoform): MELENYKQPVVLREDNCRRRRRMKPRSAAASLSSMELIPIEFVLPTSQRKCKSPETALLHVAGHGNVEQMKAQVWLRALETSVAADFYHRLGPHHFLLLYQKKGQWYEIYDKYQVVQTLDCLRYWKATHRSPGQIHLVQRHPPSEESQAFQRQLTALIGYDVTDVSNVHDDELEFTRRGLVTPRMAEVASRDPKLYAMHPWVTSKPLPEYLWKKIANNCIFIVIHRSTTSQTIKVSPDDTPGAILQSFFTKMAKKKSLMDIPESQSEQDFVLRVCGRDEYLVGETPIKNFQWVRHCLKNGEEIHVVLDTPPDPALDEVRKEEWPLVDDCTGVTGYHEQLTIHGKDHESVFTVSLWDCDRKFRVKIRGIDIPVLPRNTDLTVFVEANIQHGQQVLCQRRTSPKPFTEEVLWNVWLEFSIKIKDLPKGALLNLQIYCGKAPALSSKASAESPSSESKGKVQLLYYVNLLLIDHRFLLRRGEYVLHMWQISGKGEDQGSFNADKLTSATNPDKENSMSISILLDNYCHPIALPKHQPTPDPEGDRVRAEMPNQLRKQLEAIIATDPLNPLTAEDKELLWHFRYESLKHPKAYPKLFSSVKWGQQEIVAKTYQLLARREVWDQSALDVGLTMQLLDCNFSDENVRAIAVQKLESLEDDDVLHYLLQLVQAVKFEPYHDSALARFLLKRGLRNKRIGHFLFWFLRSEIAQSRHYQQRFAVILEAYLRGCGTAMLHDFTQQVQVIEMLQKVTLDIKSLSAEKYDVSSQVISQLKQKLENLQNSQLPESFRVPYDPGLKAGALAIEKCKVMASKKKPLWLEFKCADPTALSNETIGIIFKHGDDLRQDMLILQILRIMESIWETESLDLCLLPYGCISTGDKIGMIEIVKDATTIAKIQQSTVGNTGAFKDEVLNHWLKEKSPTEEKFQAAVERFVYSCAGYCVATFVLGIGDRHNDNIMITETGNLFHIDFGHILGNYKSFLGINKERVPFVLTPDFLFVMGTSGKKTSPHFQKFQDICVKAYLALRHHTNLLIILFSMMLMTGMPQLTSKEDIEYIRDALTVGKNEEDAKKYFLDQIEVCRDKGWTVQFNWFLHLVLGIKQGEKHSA

[6] = biological target: Protein kinase C delta type (Homo sapiens) (UniProt Q05655); assay: Binding affinity to wild-type human partial length PRKCD (Q328 to D676 residues) expressed in Escherichia coli BL21 at 1 uM by Kinomescan method relative to control
[7] = biological target: Dual specificity mitogen-activated protein kinase kinase 2 (Homo sapiens) (UniProt P36507); assay: Binding affinity to wild-type human full length MEK2 (M1 to V400 residues) expressed in HEK293 cells at 1 uM by Kinomescan method relative to control; type: cell-based
Outline: (§1)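 Run as one kinome-wide competition binding panel with each compound at a single fixed concentration. Results were plotted as a kinome-wide selectivity map.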

[8] = biological target: Mitogen-activated protein kinase kinase kinase kinase 2 (Homo sapiens) (UniProt Q12851); assay: Binding affinity to wild-type human partial length MAP4K2 (M1 to G318 residues) expressed in HEK293 cells at 1 uM by Kinomescan method relative to control; type: cell-based
[9] = biological target: Activin receptor type-2B (Homo sapiens) (UniProt Q13705); assay: Binding affinity to wild-type human ACVR2B (H169 to D504 residues) expressed in Escherichia coli BL21 at 1 uM by Kinomescan method relative to control
Chain of Activin receptor type-2B (Homo sapiens) (Q13705 whole entry, the tested form may be a part): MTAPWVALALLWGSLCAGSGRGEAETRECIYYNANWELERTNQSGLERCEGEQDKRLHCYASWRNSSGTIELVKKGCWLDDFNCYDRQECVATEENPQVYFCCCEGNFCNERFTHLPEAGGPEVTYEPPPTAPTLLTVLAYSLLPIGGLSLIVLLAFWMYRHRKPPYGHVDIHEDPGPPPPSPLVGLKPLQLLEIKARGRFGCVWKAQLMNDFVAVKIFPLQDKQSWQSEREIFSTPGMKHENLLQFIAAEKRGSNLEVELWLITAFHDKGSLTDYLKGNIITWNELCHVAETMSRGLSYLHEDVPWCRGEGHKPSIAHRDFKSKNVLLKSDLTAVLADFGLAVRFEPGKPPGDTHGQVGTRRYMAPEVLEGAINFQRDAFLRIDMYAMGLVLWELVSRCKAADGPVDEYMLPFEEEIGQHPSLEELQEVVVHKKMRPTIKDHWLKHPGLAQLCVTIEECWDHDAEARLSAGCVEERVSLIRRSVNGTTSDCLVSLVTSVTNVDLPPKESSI

[10] = biological target: Cyclin-dependent kinase 9 (Homo sapiens) (UniProt P50750); assay: Binding affinity to wild-type human full length CDK9 (M1 to F372 residues) expressed in Escherichia coli BL21 at 1 uM by Kinomescan method relative to control; outline: as §1
Chain of Cyclin-dependent kinase 9 (Homo sapiens) (P50750 whole entry, the tested form may be a part): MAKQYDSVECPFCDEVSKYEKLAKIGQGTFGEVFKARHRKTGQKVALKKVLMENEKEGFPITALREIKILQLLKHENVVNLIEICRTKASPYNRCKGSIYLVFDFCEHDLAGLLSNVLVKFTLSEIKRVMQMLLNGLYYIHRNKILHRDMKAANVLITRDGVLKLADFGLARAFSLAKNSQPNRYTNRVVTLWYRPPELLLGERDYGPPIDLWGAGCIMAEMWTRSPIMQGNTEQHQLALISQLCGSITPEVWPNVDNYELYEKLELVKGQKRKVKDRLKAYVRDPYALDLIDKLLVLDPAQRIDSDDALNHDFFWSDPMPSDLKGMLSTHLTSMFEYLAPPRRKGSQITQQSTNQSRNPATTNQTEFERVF

[11] = biological target: Dual specificity protein kinase CLK4 (Homo sapiens) (UniProt Q9HAZ1); assay: Binding affinity to wild-type human partial length CLK4 (R135 to K481 residues) expressed in Escherichia coli BL21 at 1 uM by Kinomescan method relative to control
Chain of Dual specificity protein kinase CLK4 (Homo sapiens) (Q9HAZ1 whole entry, looked up, the tested form may be a part): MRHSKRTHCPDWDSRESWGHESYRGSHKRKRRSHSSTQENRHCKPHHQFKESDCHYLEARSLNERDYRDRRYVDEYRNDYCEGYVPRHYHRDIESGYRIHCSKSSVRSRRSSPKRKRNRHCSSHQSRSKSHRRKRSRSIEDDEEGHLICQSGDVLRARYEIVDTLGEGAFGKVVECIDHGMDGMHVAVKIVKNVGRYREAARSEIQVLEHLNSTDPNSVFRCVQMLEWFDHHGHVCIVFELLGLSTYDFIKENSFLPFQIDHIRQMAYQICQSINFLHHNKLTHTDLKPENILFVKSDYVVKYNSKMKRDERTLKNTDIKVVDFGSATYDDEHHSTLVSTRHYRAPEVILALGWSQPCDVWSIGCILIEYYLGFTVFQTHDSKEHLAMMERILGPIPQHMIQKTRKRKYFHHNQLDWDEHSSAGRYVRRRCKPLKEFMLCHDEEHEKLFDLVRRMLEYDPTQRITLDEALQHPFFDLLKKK

[12] = biological target: AP2-associated protein kinase 1 (Homo sapiens) (UniProt Q2M2I8); assay: Binding affinity to human wild-type AAK1 (G25 to L333 residues) expressed in Escherichia coli BL21 at 1 uM by Kinomescan method relative to control
[13] = biological target: Focal adhesion kinase 1 (Homo sapiens) (UniProt Q05397); assay: Binding affinity to wild-type human partial length FAK (D402 to R696 residues) expressed in Escherichia coli BL21 at 1 uM by Kinomescan method relative to control
[14] = biological target: Ephrin type-A receptor 6 (Homo sapiens) (UniProt Q9UF33); assay: Binding affinity to wild-type human partial length EPHA6 (Y700 to E1046 residues) expressed in Escherichia coli BL21 at 1 uM by Kinomescan method relative to control
[15] = biological target: Protein-tyrosine kinase 6 (Homo sapiens) (UniProt Q13882); assay: Binding affinity to wild-type human partial length BRK (L166 to T451 residues) expressed in Escherichia coli BL21 at 1 uM by Kinomescan method relative to control
[16] = biological target: Mitogen-activated protein kinase 13 (Homo sapiens) (UniProt O15264); assay: Binding affinity to wild-type human full length p38-delta (M1 to L365 residues) expressed in Escherichia coli BL21 at 1 uM by Kinomescan method relative to control
Chain of Mitogen-activated protein kinase 13 (Homo sapiens) (O15264 whole entry, the tested form may be a part): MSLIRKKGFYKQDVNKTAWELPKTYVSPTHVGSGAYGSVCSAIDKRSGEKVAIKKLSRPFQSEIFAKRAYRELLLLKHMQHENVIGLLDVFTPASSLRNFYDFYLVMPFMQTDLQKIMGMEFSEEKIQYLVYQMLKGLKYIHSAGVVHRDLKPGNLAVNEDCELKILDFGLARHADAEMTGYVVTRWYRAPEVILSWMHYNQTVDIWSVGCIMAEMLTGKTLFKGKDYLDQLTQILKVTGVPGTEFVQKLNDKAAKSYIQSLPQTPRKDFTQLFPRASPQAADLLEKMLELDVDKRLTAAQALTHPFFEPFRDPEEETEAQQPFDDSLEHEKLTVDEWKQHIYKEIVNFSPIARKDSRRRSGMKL
Outline: (§2)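 Kinome-wide competition binding panel run by an outside provider, with each compound tested at a single concentration. Activity is read against the kinase panel.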

[17] = biological target: Casein kinase I isoform alpha (Homo sapiens) (UniProt P48729); assay: Binding affinity to wild-type human partial length CSNK1A1 (M1 to L450 residues) expressed in HEK293 cells at 1 uM by Kinomescan method relative to control; type: cell-based
[18] = system: Hepatocyte growth factor receptor (Homo sapiens), P08581 [Y1235D]; assay: Binding affinity to human partial length MET Y1235D mutant (D1010 to S1367 residues) expressed in Escherichia coli BL21 at 1 uM by Kinomescan method relative to control
[19] = biological target: Serine/threonine-protein kinase LATS1 (Homo sapiens) (UniProt O95835); assay: Binding affinity to wild-type human partial length LATS1 (Q678 to V1130 residues) expressed in Escherichia coli BL21 at 1 uM by Kinomescan method relative to control
Chain of Serine/threonine-protein kinase LATS1 (Homo sapiens) (O95835 whole entry, the tested form may be a part): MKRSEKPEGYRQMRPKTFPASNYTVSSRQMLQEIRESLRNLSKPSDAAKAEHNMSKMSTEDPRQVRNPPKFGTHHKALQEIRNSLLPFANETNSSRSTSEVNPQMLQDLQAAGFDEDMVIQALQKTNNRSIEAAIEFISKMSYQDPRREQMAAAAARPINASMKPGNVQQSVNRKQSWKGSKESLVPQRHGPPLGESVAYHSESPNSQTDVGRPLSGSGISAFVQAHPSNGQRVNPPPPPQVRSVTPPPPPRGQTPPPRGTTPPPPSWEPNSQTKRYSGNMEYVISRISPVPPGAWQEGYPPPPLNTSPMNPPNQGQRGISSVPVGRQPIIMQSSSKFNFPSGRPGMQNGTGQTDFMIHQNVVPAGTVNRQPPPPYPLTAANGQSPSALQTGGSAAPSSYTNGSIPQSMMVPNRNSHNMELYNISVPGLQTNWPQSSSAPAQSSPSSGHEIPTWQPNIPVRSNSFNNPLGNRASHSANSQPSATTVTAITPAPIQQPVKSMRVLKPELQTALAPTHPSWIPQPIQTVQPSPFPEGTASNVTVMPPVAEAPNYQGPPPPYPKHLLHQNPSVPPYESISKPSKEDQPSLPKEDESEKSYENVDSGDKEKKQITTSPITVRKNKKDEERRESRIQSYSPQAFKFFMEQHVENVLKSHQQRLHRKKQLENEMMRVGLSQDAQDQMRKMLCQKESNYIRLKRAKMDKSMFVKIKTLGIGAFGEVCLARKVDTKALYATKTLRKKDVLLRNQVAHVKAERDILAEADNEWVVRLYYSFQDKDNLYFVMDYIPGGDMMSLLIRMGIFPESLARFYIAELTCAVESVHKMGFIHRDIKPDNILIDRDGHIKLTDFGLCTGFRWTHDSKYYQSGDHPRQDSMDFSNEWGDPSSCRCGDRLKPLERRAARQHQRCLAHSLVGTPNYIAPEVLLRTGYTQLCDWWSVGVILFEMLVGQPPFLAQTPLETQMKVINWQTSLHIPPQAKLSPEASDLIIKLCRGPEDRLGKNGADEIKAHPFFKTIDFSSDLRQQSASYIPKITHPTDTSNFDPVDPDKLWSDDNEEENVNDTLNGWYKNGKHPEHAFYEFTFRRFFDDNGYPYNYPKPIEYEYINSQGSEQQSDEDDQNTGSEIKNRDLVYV

[20] = biological target: Platelet-derived growth factor receptor alpha (Homo sapiens) (UniProt P16234); assay: Binding affinity to wild-type human partial length PDGFRA (V575 to D1002 residues) expressed in HEK293 cells at 1 uM by Kinomescan method relative to control; type: cell-based
[21] = biological target: Serine/threonine-protein kinase PAK 4 (Homo sapiens) (UniProt O96013); assay: Binding affinity to wild-type human partial length PAK4 (Q144 to R438 residues) expressed in Escherichia coli BL21 at 1 uM by Kinomescan method relative to control
[22] = biological target: MAP/microtubule affinity-regulating kinase 3 (Homo sapiens) (UniProt P27448); assay: Binding affinity to wild-type human full length MARK3 (M1 to L729 residues) expressed in Escherichia coli BL21 at 1 uM by Kinomescan method relative to control; outline: as §1
[23] = biological target: Cyclin-dependent kinase 18 (Homo sapiens) (UniProt Q07002); assay: Binding affinity to wild-type human full length PCTK3 (M3 to F474 residues) expressed in Escherichia coli BL21 at 1 uM by Kinomescan method relative to control; outline: as §2
Chain of Cyclin-dependent kinase 18 (Homo sapiens) (Q07002 whole entry, the tested form may be a part): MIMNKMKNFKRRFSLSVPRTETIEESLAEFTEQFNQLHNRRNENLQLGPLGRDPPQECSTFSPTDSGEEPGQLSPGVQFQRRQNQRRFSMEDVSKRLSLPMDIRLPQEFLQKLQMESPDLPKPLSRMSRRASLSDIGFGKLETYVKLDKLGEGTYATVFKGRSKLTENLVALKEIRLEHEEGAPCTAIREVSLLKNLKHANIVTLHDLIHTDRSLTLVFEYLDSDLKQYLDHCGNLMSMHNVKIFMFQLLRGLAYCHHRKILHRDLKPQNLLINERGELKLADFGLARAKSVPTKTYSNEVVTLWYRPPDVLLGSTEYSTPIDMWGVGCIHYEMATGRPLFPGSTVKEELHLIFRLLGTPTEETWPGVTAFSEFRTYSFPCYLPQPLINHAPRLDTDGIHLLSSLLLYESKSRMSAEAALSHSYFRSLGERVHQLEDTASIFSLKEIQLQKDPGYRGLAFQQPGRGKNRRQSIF

[24] = biological target: Tyrosine-protein kinase ITK/TSK (Homo sapiens) (UniProt Q08881); assay: Binding affinity to wild-type human partial length ITK (R335 to L620 residues) expressed in Escherichia coli BL21 at 1 uM by Kinomescan method relative to control
[25] = biological target: Dual specificity mitogen-activated protein kinase kinase 1 (Homo sapiens) (UniProt Q02750); assay: Binding affinity to wild-type human full length MEK1 (M1 to V393 residues) expressed in HEK293 cells at 1 uM by Kinomescan method relative to control; type: cell-based; outline: as §1
Chain of Dual specificity mitogen-activated protein kinase kinase 1 (Homo sapiens) (Q02750 whole entry, the tested form may be a part): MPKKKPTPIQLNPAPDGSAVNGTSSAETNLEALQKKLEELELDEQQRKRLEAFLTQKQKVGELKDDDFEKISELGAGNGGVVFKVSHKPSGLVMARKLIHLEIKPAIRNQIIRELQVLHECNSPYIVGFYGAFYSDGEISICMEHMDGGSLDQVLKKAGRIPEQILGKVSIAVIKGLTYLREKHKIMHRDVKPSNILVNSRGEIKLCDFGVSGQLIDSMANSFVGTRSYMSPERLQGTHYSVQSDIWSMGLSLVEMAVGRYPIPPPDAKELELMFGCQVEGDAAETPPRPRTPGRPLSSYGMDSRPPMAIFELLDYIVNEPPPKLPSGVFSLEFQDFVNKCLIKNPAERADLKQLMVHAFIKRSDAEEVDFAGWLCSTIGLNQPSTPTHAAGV

CCC(=O)Nc1ccc(C(=O)Nc2ccc(Nc3ncc4c(n3)N(C)c3ccc(C)cc3C(=O)N4C)cc2)cc1
Activity [1]: 72% | Activity [2]: 82% | Activity [3]: 74% | Activity [4]: 99% | Activity [5]: 20% | Activity [6]: 84% | Activity [7]: 72% | Activity [8]: 97% | Activity [9]: 100% | Activity [10]: 97% | Activity [11]: 100% | Activity [12]: 100% | Activity [13]: 99% | Activity [14]: 76% | Activity [15]: 100% | Activity [16]: 97% | Activity [17]: 58% | Activity [18]: 91% | Activity [19]: 100% | Activity [20]: 63% | Activity [21]: 98% | Activity [22]: 95% | Activity [23]: 86% | Activity [24]: 76% | Activity [25]: 52%

C=CC(=O)Nc1ccc(C(=O)Nc2ccc(Nc3ncc4c(n3)N(C)c3ccc(C)cc3C(=O)N4C)cc2)cc1
Activity [1]: 78% | Activity [2]: 100% | Activity [3]: 94% | Activity [4]: 90% | Activity [5]: 24% | Activity [6]: 97% | Activity [7]: 86% | Activity [8]: 92% | Activity [9]: 100% | Activity [10]: 97% | Activity [11]: 100% | Activity [12]: 99% | Activity [13]: 92% | Activity [14]: 86% | Activity [15]: 99% | Activity [16]: 84% | Activity [17]: 86% | Activity [18]: 87% | Activity [19]: 99% | Activity [20]: 91% | Activity [21]: 97% | Activity [22]: 80% | Activity [23]: 99% | Activity [24]: 94% | Activity [25]: 100%
